Assays:
Format in all cases: functional
[1] = test system: U-251; assay: Growth inhibition of human U251 cells after 48 hrs by sulforhodamine B assay; conditions: U-251, 48 h
Summary of the method: (§1)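 NCI-60 panel screen by SRB assay (Rubinstein method). Percentage growth taken from optical density of SRB colour, read before and 48 hrs after exposure to compound or vehicle control. All analogues first screened at 10^-5 M. Analogues giving 60% growth inhibition at that level in at least eight lines then went to a five-concentration dose-response study.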

[2] = Growth inhibition of human LOXIMVI cells after 48 hrs by sulforhodamine B assay; conditions: LOX IMVI; summary of the method: as §1
[3] = Growth inhibition of human SNB75 cells after 48 hrs by sulforhodamine B assay; conditions: SNB-75, 48 h; summary of the method: as §1
[4] = Growth inhibition of human SF295 cells after 48 hrs by sulforhodamine B assay; conditions: SF-295, 48 h; summary of the method: as §1
[5] = Growth inhibition of human SF268 cells after 48 hrs by sulforhodamine B assay; conditions: SF-268, 48 h; summary of the method: as §1
[6] = Growth inhibition of human SW620 cells after 48 hrs by sulforhodamine B assay; conditions: SW-620, 48 h; summary of the method: as §1
[7] = test system: KM12; assay: Growth inhibition of human KM12 cells after 48 hrs by sulforhodamine B assay; conditions: KM12, 48 h; summary of the method: as §1
[8] = test system: HT-29; assay: Growth inhibition of human HT-29 cells after 48 hrs by sulforhodamine B assay; conditions: HT-29, 48 h; summary of the method: as §1
[9] = Growth inhibition of human HCT15 cells after 48 hrs by sulforhodamine B assay; conditions: HCT-15, 48 h; summary of the method: as §1
[10] = Growth inhibition of human HCT116 cells after 48 hrs by sulforhodamine B assay; conditions: HCT-116, 48 h; summary of the method: as §1
[11] = Growth inhibition of human HCC2998 cells after 48 hrs by sulforhodamine B assay; conditions: HCC 2998, 48 h; summary of the method: as §1
[12] = Growth inhibition of human COLO205 cells after 48 hrs by sulforhodamine B assay; conditions: COLO 205, 48 h; summary of the method: as §1
[13] = test system: NCI-H460; assay: Growth inhibition of human NCI-H460 cells after 48 hrs by sulforhodamine B assay; conditions: NCI-H460, 48 h; summary of the method: as §1
[14] = test system: NCI-H23; assay: Growth inhibition of human NCI-H23 cells after 48 hrs by sulforhodamine B assay; conditions: NCI-H23, 48 h; summary of the method: as §1
[15] = Growth inhibition of human HOP92 cells after 48 hrs by sulforhodamine B assay; conditions: HOP-92, 48 h; summary of the method: as §1
[16] = Growth inhibition of human HOP62 cells after 48 hrs by sulforhodamine B assay; conditions: HOP-62, 48 h; summary of the method: as §1
[17] = test system: A549; assay: Growth inhibition of human A549/ATCC cells after 48 hrs by sulforhodamine B assay; conditions: A549, 48 h; summary of the method: as §1
[18] = test system: SR; assay: Growth inhibition of human SR cells after 48 hrs by sulforhodamine B assay; summary of the method: as §1
[19] = Growth inhibition of human RPMI8226 cells after 48 hrs by sulforhodamine B assay; conditions: RPMI-8226, 48 h; summary of the method: as §1
[20] = test system: K562; assay: Growth inhibition of human K562 cells after 48 hrs by sulforhodamine B assay; conditions: K562, 48 h; summary of the method: as §1
[21] = Growth inhibition of human HL-60(TB) cells after 48 hrs by sulforhodamine B assay; conditions: HL-60, 48 h; summary of the method: as §1
[22] = test system: CCRF-CEM; assay: Growth inhibition of human CCRF-CEM cells after 48 hrs by sulforhodamine B assay; summary of the method: as §1
[23] = test system: MDA-MB-435; assay: Growth inhibition of human MDA-MB-435 cells after 48 hrs by sulforhodamine B assay; conditions: MDA-MB-435, 48 h
Summary of the method: (§2)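 NCI-60 sulforhodamine B screen. Compounds were first tested at a single dose of 10⁻⁵ M; hits, defined as ≥60% growth inhibition in at least eight lines, went on to a five-concentration dose–response. SRB optical density was read before and 48 h after exposure to compound or vehicle. Percentage growth was calculated from OD.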

[24] = test system: SK-MEL-2; assay: Growth inhibition of human SK-MEL-2 cells after 48 hrs by sulforhodamine B assay; conditions: SK-MEL-2, 48 h; summary of the method: as §1
[25] = Growth inhibition of human IGROV1 cells after 48 hrs by sulforhodamine B assay; conditions: IGROV-1, 48 h; summary of the method: as §1
[26] = Growth inhibition of human OVCAR3 cells after 48 hrs by sulforhodamine B assay; conditions: OVCAR-3, 48 h; summary of the method: as §2
[27] = Growth inhibition of human NCI-ADR-RES cells after 48 hrs by sulforhodamine B assay; summary of the method: as §1
[28] = Growth inhibition of human SKOV3 cells after 48 hrs by sulforhodamine B assay; conditions: SK-OV-3, 48 h; summary of the method: as §1
[29] = test system: A498; assay: Growth inhibition of human A498 cells after 48 hrs by sulforhodamine B assay; conditions: A498, 48 h; summary of the method: as §2
[30] = test system: ACHN; assay: Growth inhibition of human ACHN cells after 48 hrs by sulforhodamine B assay; summary of the method: as §1
[31] = test system: CAKI-1; assay: Growth inhibition of human CAKI-1 cells after 48 hrs by sulforhodamine B assay; conditions: CAKI-1, 48 h; summary of the method: as §1
[32] = Growth inhibition of human UO31 cells after 48 hrs by sulforhodamine B assay; conditions: UO-31, 48 h; summary of the method: as §1
[33] = Growth inhibition of human PC3 cells after 48 hrs by sulforhodamine B assay; conditions: PC-3, 48 h; summary of the method: as §1
[34] = Growth inhibition of human DU145 cells after 48 hrs by sulforhodamine B assay; conditions: DU-145, 48 h; summary of the method: as §1
[35] = test system: MCF7; assay: Growth inhibition of human MCF7 cells after 48 hrs by sulforhodamine B assay; conditions: MCF7, 48 h; summary of the method: as §1
[36] = test system: MDA-MB-231; assay: Growth inhibition of human MDA-MB-231 cells after 48 hrs by sulforhodamine B assay; conditions: MDA-MB-231, 48 h; summary of the method: as §1
[37] = test system: MDA-MB-468; assay: Growth inhibition of human MDA-MB-468 cells after 48 hrs by sulforhodamine B assay; conditions: MDA-MB-468, 48 h; summary of the method: as §1
[38] = read-out: LD50 (the source's name)

COc1cc(-c2n[nH]nc2-c2ccc3c(c2)OCCO3)cc(OC)c1OC
18 nM: GI50 [2] | GI50 [16] | GI50 [33]
39 nM: GI50 [11]
> 100 µM: CC50 [1, 38] | CC50 [2, 38] | CC50 [3, 38] | CC50 [4, 38] | CC50 [5, 38] | LD50 (concentration killing 50% of cells) [6] | LC50 (concentration killing 50% of cells) ([7]; read-out: LD50) | LC50 (concentration killing 50% of cells) ([8]; read-out: LD50) | CC50 [9, 38] | CC50 [10, 38] | CC50 [11, 38] | CC50 [12, 38] | CC50 [13, 38] | LC50 (concentration giving 50% cell kill) ([14]; read-out: LD50) | CC50 [15, 38] | LC50 (concentration killing 50% of cells) ([16]; read-out: LD50) | CC50 [17, 38] | LC50 (concentration giving 50% net cell kill) ([18]; read-out: LD50) | CC50 [19, 38] | CC50 [20, 38] | CC50 [21, 38] | LC50 (concentration killing 50% of cells) ([22]; read-out: LD50) | LC50 (concentration killing 50% of cells) ([23]; read-out: LD50) | CC50 [24, 38] | CC50 [25, 38] | LC50 (concentration giving 50% net cell kill) ([26]; read-out: LD50) | CC50 [27, 38] | LC50 (concentration killing 50% of cells) ([28]; read-out: LD50) | LC50 (50% net cell kill) ([29]; read-out: LD50) | CC50 [30, 38] | CC50 [31, 38] | LC50 (concentration killing 50% of cells) ([32]; read-out: LD50) | CC50 [33, 38] | CC50 [34, 38] | CC50 [35, 38] | CC50 [36, 38] | CC50 [37, 38]
34 nM: GI50 [22]
20 nM: GI50 [1]
33 nM: GI50 [19] | GI50 [25]
15 nM: GI50 [37]
23 nM: GI50 [17]
27 nM: GI50 [12]
44 nM: GI50 [36]
19 nM: GI50 [21]
25 nM: GI50 [8] | GI50 [13] | GI50 [34]
48 nM: GI50 [14]
10 nM: GI50 [29]
< 10 nM: GI50 [3] | GI50 [4] | GI50 [6] | GI50 [7] | GI50 [9] | GI50 [10] | GI50 [15] | GI50 [18] | GI50 [20] | GI50 [23] | GI50 [24] | GI50 [26] | GI50 [27] | GI50 [28] | GI50 [30] | GI50 [31] | GI50 [32] | GI50 [35]
69 nM: GI50 [5]
